Experimental data of several laboratories.
Lines come from different studies, so protocols differ.
TAOK1: Serine/threonine-protein kinase TAO1 (TAOK1, Homo sapiens, UniProt Q7L7X3)
MC3R: Melanocortin receptor 3 (MC3R, Homo sapiens, UniProt P41968)

SMILES | target | test | test system | setting | measurement | result
CCCCC(=O)Nc1ccc(-c2ccc3ncn(CCC)c(=O)c3c2)cn1 | Proto-oncogene tyrosine-protein kinase ROS (ROS1, Homo sapiens, UniProt P08922) | binding, competition with immobilised ligand | – | 0.5 µM | remaining binding | 89%
C#Cc1cc(-c2cc(Nc3nc(N[C@@H](C)c4ccc(F)cn4)ncc3Cl)n[nH]2)ccc1C=O | Ribosomal protein S6 kinase alpha-2 (RPS6KA2, Homo sapiens, UniProt Q15349) | enzyme activity, inhibitor | – | 0.2 µM | inhibition | 39%
Cc1cc2c(C(N)=O)c(N)n(-c3c(C)ccc(O)c3C)c2nc1C | Serine/threonine-protein kinase B-raf (BRAF, Homo sapiens, UniProt P15056) | enzyme activity, inhibitor, ADP detection | – | 10 µM | inhibition | 100%
Cc1cc(O)c(-c2ccc([C@@H](C)CN(C)C)cc2)c2c1[nH]c(=O)c1sccc12 | Wee1-like protein kinase (WEE1, Homo sapiens, UniProt P30291) | enzyme activity, inhibitor | – | 0.1 µM | inhibition | 7.11%
Cc1cc(S(=O)(=O)N[C@H]2CC[C@H](CN3CCN(c4ccc(C5CCC(=O)NC5=O)cc4F)CC3)CC2)ccc1Nc1ncc(C(F)(F)F)c(N2CCC[C@](C)(O)C2)n1 (some centres unmarked) | TAOK1 | binding, competition with immobilised ligand | – | 1 µM | remaining binding | 72%
Cc1cc(F)cc2c(CCC(=O)N[C@@H]3C(=O)NC[C@H]3O)c(-c3ccc(F)cc3)[nH]c12 | Neuropeptide Y receptor type 1 (NPY1R, Homo sapiens, UniProt P25929) | cell-free assay | – | 10 µM | inhibition | 1%
COc1ccc2oc(-c3ccc4nc(N)oc4c3)c/c(=N\c3ccccc3NC(=O)CCN)c2c1 | Epidermal growth factor receptor (EGFR, Homo sapiens, UniProt P00533, L858R) | binding | – | 1 µM | remaining binding | 92%
NC/C(=C\F)COc1cccc(Cn2c(=S)[nH]c(=O)c3[nH]cnc32)c1 | Adenosine receptor A3 (ADORA3, Homo sapiens, UniProt P0DMS8) | ligand displacement, radioligand | – | 10 µM | inhibition | < 50%
CCCC[C@H](NC(C)=O)C(=O)N[C@@H](C)C(=O)N[C@@H](Cc1c[nH]cn1)C(=O)N[C@@H](Cc1ccccc1)C(=O)N[C@@H](CCCNC(=N)N)C(=O)N[C@H](Cc1c[nH]c2ccccc12)C(=O)N[C@@H](CC(=O)O)C(=O)N[C@@H](CCCNC(=N)N)C(=O)N[C@@H](Cc1ccccc1)C(=O)N[C@@H](C(=O)N1CCC[C@@H]1C(N)=O)C(C)C | MC3R | cAMP, agonist | CHO-K1 | – | Emax | 100%
CCN1/C(=C/C(C)=O)Sc2ccc(F)cc21 | Type-1 angiotensin II receptor (AGTR1, Homo sapiens, UniProt P30556) | ligand displacement, radioligand | – | 10 µM | inhibition | 0%
C1=C/COCc2cc(ccc2OCCN2CCCC2)Nc2nccc(n2)-c2cccc(c2)COC/1 | Non-receptor tyrosine-protein kinase TYK2, JH1 (TYK2, Homo sapiens, UniProt P29597) | cell-free assay | – | 0.1 µM | remaining signal | 52%
N#Cc1ccc(NC(=O)Nc2ccccc2)cc1 | SRSF protein kinase 3 (SRPK3, Homo sapiens, UniProt Q9UPE1) | cell-free assay, competition with immobilised ligand | – | 25 µM | remaining binding | 9.7%
CC(=O)N[C@@H](CCCNC(=N)N)C(=O)N[C@H]1CSSC[C@@H](C(N)=O)NC(=O)[C@H](Cc2c[nH]c3ccccc23)NC(=O)[C@H](CCCNC(=N)N)NC(=O)[C@@H](Cc2ccccc2)NC(=O)[C@H](Cc2c[nH]cn2)NC(=O)[C@@H](C)NC1=O | MC3R | cAMP, agonist | CHO-K1 | – | Emax | 88%
C[C@]1(O)CCCN(c2nc(Nc3ccc(S(=O)(=O)N[C@H]4CC[C@H](CN5CCN(c6ccc(C7CCC(=O)NC7=O)cc6F)CC5)CC4)cc3F)ncc2C(F)(F)F)C1 (some centres unmarked) | TAOK1 | binding, competition with immobilised ligand | – | 1 µM | remaining binding | 63%
